Experimental data taken from ChEMBL document CHEMBL5376013, “Design, synthesis and biological evaluation of novel morpholinopyrimidine-5-carbonitrile derivatives as dual PI3K/mTOR inhibitors” (RSC Med Chem, 2024).

Key:
Assay type in all cases: functional
Settings in all cases: read-out: GI
SK-MEL-2 = experiment: Antitumor activity against human SK-MEL-2 cells assessed as growth inhibition at 10 uM relative to control
Procedure, shortened: (§1)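 After drug addition, plates were incubated 48 h at 37 °C under 5% CO2. Adherent cells were fixed with cold TCA (10% final, 60 min, 4 °C) and suspension cells with 16% final TCA. Staining used 0.4% SRB in 1% acetic acid, solubilized in 10 mM trizma, read at A515. Percent growth was calculated from time-zero, control and treated absorbances.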

SR = experiment: Antitumor activity against human SR cells assessed as growth inhibition at 10 uM relative to control
Procedure, shortened: (§2)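 Drug exposure 48 h at 37 °C, 5% CO2. Adherent cells fixed with cold TCA (10% final), suspension cells with TCA (16% final). Stained with 0.4% SRB in 1% acetic acid, dissolved in 10 mM Tris, A515. Growth relative to time-zero and untreated control.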

LOX IMVI = experiment: Antitumor activity against human LOX IMVI cells assessed as growth inhibition at 10 uM relative to control; procedure, shortened: as §1
SF-295 = experiment: Antitumor activity against human SF-295 cells assessed as growth inhibition at 10 uM relative to control; procedure, shortened: as §1
MDA-MB-231 = experiment: Antitumor activity against human MDA-MB-231 cells assessed as growth inhibition at 10 uM relative to control; procedure, shortened: as §1
SNB-75 = experiment: Antitumor activity against human SNB-75 cells assessed as growth inhibition at 10 uM relative to control; procedure, shortened: as §2
786-0 = experiment: Antitumor activity against human 786-0 cells assessed as growth inhibition at 10 uM relative to control; procedure, shortened: as §1
COLO 205 = experiment: Antitumor activity against human COLO 205 cells assessed as growth inhibition at 10 uM relative to control; procedure, shortened: as §1
HCT-15 = experiment: Antitumor activity against human HCT-15 cells assessed as growth inhibition at 10 uM relative to control; procedure, shortened: as §1
UACC-62 = experiment: Antitumor activity against human UACC-62 cells assessed as growth inhibition at 10 uM relative to control; procedure, shortened: as §2
TK-10 = experiment: Antitumor activity against human TK-10 cells assessed as growth inhibition at 10 uM relative to control; procedure, shortened: as §2
MDA-MB-468 = experiment: Antitumor activity against human MDA-MB-468 cells assessed as growth inhibition at 10 uM relative to control; procedure, shortened: as §1
SF-268 = experiment: Antitumor activity against human SF-268 cells assessed as growth inhibition at 10 uM relative to control; procedure, shortened: as §1
RXF 393 = experiment: Antitumor activity against human RXF 393 cells assessed as growth inhibition at 10 uM relative to control; procedure, shortened: as §1
SK-MEL-5 = experiment: Antitumor activity against human SK-MEL-5 cells assessed as growth inhibition at 10 uM relative to control; procedure, shortened: as §2
SK-OV-3 = experiment: Antitumor activity against human SK-OV-3 cells assessed as growth inhibition at 10 uM relative to control; procedure, shortened: as §2
OVCAR-8 = experiment: Antitumor activity against human OVCAR-8 cells assessed as growth inhibition at 10 uM relative to control; procedure, shortened: as §1
HOP-92 = experiment: Antitumor activity against human HOP-92 cells assessed as growth inhibition at 10 uM relative to control; procedure, shortened: as §1
ACHN = experiment: Antitumor activity against human ACHN cells assessed as growth inhibition at 10 uM relative to control; procedure, shortened: as §1
NCI/ADR-RES = experiment: Antitumor activity against human NCI-ADR-RES cells assessed as growth inhibition at 10 uM relative to control; procedure, shortened: as §1
CCRF-CEM = experiment: Antitumor activity against human CCRF-CEM cells assessed as growth inhibition at 10 uM relative to control; procedure, shortened: as §1
Hs-578T = experiment: Antitumor activity against human Hs-578T cells assessed as growth inhibition at 10 uM relative to control; procedure, shortened: as §1
IGROV-1 = experiment: Antitumor activity against human IGROV-1 cells assessed as growth inhibition at 10 uM relative to control; procedure, shortened: as §1
SN12C = experiment: Antitumor activity against human SN12C cells assessed as growth inhibition at 10 uM relative to control; procedure, shortened: as §2
HT-29 = experiment: Antitumor activity against human HT-29 cells assessed as growth inhibition at 10 uM relative to control; procedure, shortened: as §1
MDA-MB-435 = experiment: Antitumor activity against human MDA-MB-435 cells assessed as growth inhibition at 10 uM relative to control; procedure, shortened: as §1
UO-31 = experiment: Antitumor activity against human UO-31 cells assessed as growth inhibition at 10 uM relative to control; procedure, shortened: as §2
SF-539 = experiment: Antitumor activity against human SF-539 cells assessed as growth inhibition at 10 uM relative to control; procedure, shortened: as §1
HL-60 = experiment: Antitumor activity against human HL-60 cells assessed as growth inhibition at 10 uM relative to control; procedure, shortened: as §1
Malme-3M = experiment: Antitumor activity against human Malme-3M cells assessed as growth inhibition at 10 uM relative to control; procedure, shortened: as §1
MCF7 = experiment: Antitumor activity against human MCF7 cells assessed as growth inhibition at 10 uM relative to control; procedure, shortened: as §1
NCI-H522 = experiment: Antitumor activity against human NCI-H522 cells assessed as growth inhibition at 10 uM relative to control; procedure, shortened: as §1
HCT-116 = experiment: Antitumor activity against human HCT-116 cells assessed as growth inhibition at 10 uM relative to control; procedure, shortened: as §1
T47D = experiment: Antitumor activity against human T47D cells assessed as growth inhibition at 10 uM relative to control; procedure, shortened: as §2
A549 = experiment: Antitumor activity against human A549 cells assessed as growth inhibition at 10 uM relative to control; procedure, shortened: as §1
HOP-62 = experiment: Antitumor activity against human HOP-62 cells assessed as growth inhibition at 10 uM relative to control; procedure, shortened: as §1
K562 = experiment: Antitumor activity against human K562 cells assessed as growth inhibition at 10 uM relative to control; procedure, shortened: as §1
NCI-H23 = experiment: Antitumor activity against human NCI-H23 cells assessed as growth inhibition at 10 uM relative to control; procedure, shortened: as §1
NCI-H226 = experiment: Antitumor activity against human NCI-H226 cells assessed as growth inhibition at 10 uM relative to control; procedure, shortened: as §1
SW-620 = experiment: Antitumor activity against human SW-620 cells assessed as growth inhibition at 10 uM relative to control; procedure, shortened: as §2
RPMI-8226 = experiment: Antitumor activity against human RPMI-8226 cells assessed as growth inhibition at 10 uM relative to control; procedure, shortened: as §1
MOLT-4 = experiment: Antitumor activity against human MOLT-4 cells assessed as growth inhibition at 10 uM relative to control; procedure, shortened: as §1
U-251 = experiment: Antitumor activity against human U-251 cells assessed as growth inhibition at 10 uM relative to control; procedure, shortened: as §2
CAKI-1 = experiment: Antitumor activity against human CAKI-1 cells assessed as growth inhibition at 10 uM relative to control; procedure, shortened: as §1
DU-145 = experiment: Antitumor activity against human DU-145 cells assessed as growth inhibition at 10 uM relative to control; procedure, shortened: as §1
A498 = experiment: Antitumor activity against human A498 cells assessed as growth inhibition at 10 uM relative to control; procedure, shortened: as §1

Measured: inhibition of growth at 10 µM

N#Cc1c(-c2ccc(Cl)cc2)nc(NN2C(=O)CCC2=O)nc1N1CCOCC1
33.9%: SNB-75
16%: NCI-H522
1%: MCF7
< 1%: SK-MEL-2 | SR | LOX IMVI | SF-295 | MDA-MB-231 | 786-0 | COLO 205 | HCT-15 | UACC-62 | TK-10 | MDA-MB-468 | SF-268 | RXF 393 | SK-MEL-5 | SK-OV-3 | OVCAR-8 | HOP-92 | ACHN | NCI/ADR-RES | CCRF-CEM | Hs-578T | IGROV-1 | SN12C | HT-29 | MDA-MB-435 | SF-539 | HL-60 | Malme-3M | HCT-116 | T47D | A549 | HOP-62 | K562 | NCI-H23 | NCI-H226 | SW-620 | RPMI-8226 | MOLT-4 | U-251 | CAKI-1 | DU-145 | A498
12.5%: UO-31
